Source: PubChem
H69AR growth 86K: proliferation blockers of H69AR lung cancer cells, primary screen, cell-based, human, 86K library | viability, % at 10 µM | 6% of 85,000 active | AID 598, 2007 | H69AR lung tumor viability, ATP luminescence, 72 h; stronger effect = lower value;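 active = viability at or below 40%; inactive = viability above 40%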;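 note: multidrug resistant small cell line overexpressing MRP-1 efflux transporter; 100% = mean luminescence of untreated control wells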
Lung fibro prol: antiproliferative effect on LL 47 fibroblasts – human, LL 47 cells, CellTiter-Glo luminescence, primary screen; LL 47 human lung fibroblast viability, ATP luminescence; stronger effect = lower value; viability, % at 10 µM; 1.1% of 85,000 active; AID 719, 2007;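 active = viability at or below 50% in the single dose screen; inactive = viability above 50%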;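 note: compound exposure lasted 72 h before the ATP readout; 100% = median luminescence of untreated cell-only wells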
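Times – overnight cell rest, 72 h compound treatment at 37 °C · Test system – human lung fibroblast line LL 47, low passage · Amount – 1,150 cells in each well · Controls – cell-only wells, no compound · Doses – 0.1% DMSO in all compound wells · Measured by – CellTiter-Glo luminescence · Buffer or medium – IMEM plus 15% FBS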
HCT116 PTEN-null: growth suppression of PTEN-null HCT116, primary screen, cell-based, CellTiter-Glo; HCT116 PTEN-null viability, 60 h; stronger effect = lower value; viability, % at 10 µM; 1.2% of 140,000 active;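 active = viability at or below a set limit, 4 SD under the median of all tested compounds, cut at about 3.7% in these data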;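 note: PTEN knockout HCT116 line with beta catenin targeted HCT116 as companion control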
HUVEC prolif 384: inhibitors of HUVEC proliferation, primary screen, cell-based, 384-well. CellTiter-Glo luminescence, 72 h; stronger effect = lower value. viability, % at 10 µM (by protocol). 1.1% of 86,000 active. AID 648, 2007;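 active = viability at or below 30%; inactive = viability above 30%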;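 note: 100% = median luminescence of DMSO-only cell control wells on each plate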
HCT116 bCat-KO: primary screen for growth suppressors in beta-catenin knockout HCT116 cells (colon tumor, human) | HCT116 beta-catenin knockout viability, CellTiter-Glo, 60 h; stronger effect = lower value | 1.5% of 140,000 active | viability, % at 10 µM | AID 818, 2007;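 active = viability at or under a set limit, the compound median less 4 SD, cut at about 6% in these data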;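 note: 0% = Hyamine 1622 control at 20 µM and 100% = untreated cell control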
Numbers without * were called inactive. Only a selection was taken, and hits are over-represented in it overall.

Results for Cc1ccc2nc(NC(=O)c3ccc(-c4nc5ccccc5s4)s3)sc2c1 ?
HCT116 PTEN-null: 2.5*; HCT116 bCat-KO: 4.7*

How did Cc1csc(CCc2nc(C)cs2)n1 do in these assays?
H69AR growth 86K: 91; Lung fibro prol: 111; HCT116 PTEN-null: 58; HUVEC prolif 384: 101; HCT116 bCat-KO: 58

How did CNC(=S)N/N=C(\C)c1ccc(N2CCOCC2)cc1 do in these assays?
HCT116 PTEN-null: 1.3*; HCT116 bCat-KO: 4.8*

Results for COc1cccc(C2C(C(=O)Nc3ccccc3)=C(C)N=c3s/c(=C/c4ccc(OCC(=O)O)cc4)c(=O)n32)c1 (stereo not given) ?
HCT116 PTEN-null: 102; HCT116 bCat-KO: 101

What do the screens show for `Nc1cccc(C(=O)Nc2ccc3nc(-c4cccnc4)[nH]c3c2)c1`?
H69AR growth 86K: 66; Lung fibro prol: 113; HCT116 PTEN-null: 94; HUVEC prolif 384: 110; HCT116 bCat-KO: 97

Results for COc1ccc(OCc2nc(N)nc(Nc3ccccc3)n2)cc1 ?
H69AR growth 86K: 90; Lung fibro prol: 93; HCT116 PTEN-null: 98; HUVEC prolif 384: 120; HCT116 bCat-KO: 94

How did COc1cc(/C=C/C(=O)c2ccc(Cl)s2)cc(OC)c1O do in these assays?
HCT116 PTEN-null: 4; HCT116 bCat-KO: 4.5*

What do the screens show for `O=C(O)c1sc2cc(C(F)(F)F)cnc2c1-c1ccccc1`?
HCT116 PTEN-null: 107; HCT116 bCat-KO: 101

Results for C(=C\c1nc(N2CCCCCC2)c2ccccc2n1)/c1ccccc1 ?
HCT116 PTEN-null: 8; HCT116 bCat-KO: 3.3*

How did COc1cccc(C2=CC(c3ccccc3)n3nnnc3N2)c1 (stereo not given) do in these assays?
HCT116 PTEN-null: 6; HCT116 bCat-KO: 7

What do the screens show for `COC(=O)COc1ccc(S(=O)(=O)Nc2ccc3c(c2)OCCO3)cc1Cl`?
H69AR growth 86K: 83; Lung fibro prol: 24*; HCT116 PTEN-null: 103; HUVEC prolif 384: 28*; HCT116 bCat-KO: 99

Results for COc1ccc(/C=C2/CCc3ccccc3C2=O)cc1OC ?
HCT116 PTEN-null: 39; HCT116 bCat-KO: 38

How did CN1CCc2c(sc3c2C(=O)NC(c2ccc(-c4cccc(Cl)c4)o2)N3)C1 (stereo not given) do in these assays?
H69AR growth 86K: 3.3*; Lung fibro prol: 94; HUVEC prolif 384: 48

Results for O=C(CCCOc1ccc(Cl)cc1)NCC1CCCO1 (stereo not given) ?
H69AR growth 86K: 98; Lung fibro prol: 99; HCT116 PTEN-null: 98; HUVEC prolif 384: 103; HCT116 bCat-KO: 95

How did CCOC(=O)Cc1csc(SCc2nc3ccccc3c(=O)[nH]2)n1 do in these assays?
H69AR growth 86K: 87; Lung fibro prol: 95; HCT116 PTEN-null: 109; HUVEC prolif 384: 96; HCT116 bCat-KO: 94

Results for Cc1ccc(C(=O)CSc2ncnc3sc4c(c23)CCC(C)C4)cc1 (stereo not given) ?
H69AR growth 86K: 76; Lung fibro prol: 94; HCT116 PTEN-null: 99; HUVEC prolif 384: 86; HCT116 bCat-KO: 99

Results for O=C(/C=C/c1c(F)cccc1Cl)c1ccc(F)cc1 ?
HCT116 PTEN-null: 2.4*; HCT116 bCat-KO: 4.3*

What do the screens show for `c1ccc(-c2onc3cc4c(cc23)OCCO4)cc1`?
H69AR growth 86K: 86; Lung fibro prol: 90; HCT116 PTEN-null: 71; HUVEC prolif 384: 73; HCT116 bCat-KO: 81

Results for COc1ccc(N2CCN(C(=O)CCCSc3nc4ccccc4[nH]3)CC2)cc1 ?
H69AR growth 86K: 78; Lung fibro prol: 94; HCT116 PTEN-null: 73; HUVEC prolif 384: 91; HCT116 bCat-KO: 78

How did CCCn1c(=NC(=O)c2ccc3c(c2)OCO3)c(C#N)cc2c(=O)n3cccc(C)c3nc21 do in these assays?
H69AR growth 86K: 38*; Lung fibro prol: 83; HUVEC prolif 384: 79

How did COc1cccc(N(C(=O)c2ccco2)c2nc(-c3sc(NC(=O)c4ccco4)nc3C)cs2)c1 do in these assays?
HCT116 PTEN-null: 6; HCT116 bCat-KO: 3.8*

What do the screens show for `O=C(Nc1ccc(F)cc1F)NC1CC(=O)N(Cc2ccccc2)C1` (stereo not given)?
H69AR growth 86K: 101; Lung fibro prol: 98; HCT116 PTEN-null: 86; HUVEC prolif 384: 101; HCT116 bCat-KO: 93

Results for CC1CCCN(S(=O)(=O)c2ccc(NC(=O)Cn3nnc(-c4ccccc4F)n3)cc2)C1 (stereo not given) ?
H69AR growth 86K: 45; Lung fibro prol: 98; HCT116 PTEN-null: 106; HUVEC prolif 384: 63; HCT116 bCat-KO: 96

How did O=C1CC(c2ccco2)Cc2c1cnn2-c1nc2ccccc2s1 (stereo not given) do in these assays?
HCT116 PTEN-null: 93; HCT116 bCat-KO: 92

Results for Cc1ncc(CCl)c2c1OC(C)(C)OC2 ?
H69AR growth 86K: 2.8*; Lung fibro prol: 97; HCT116 PTEN-null: 96; HUVEC prolif 384: 79; HCT116 bCat-KO: 100

Results for Oc1cccc(Nc2nc(NCC3CCCO3)c3ccccc3n2)c1 (stereo not given) ?
H69AR growth 86K: 104; Lung fibro prol: 90; HCT116 PTEN-null: 3.4*; HUVEC prolif 384: 85; HCT116 bCat-KO: 1.9*

What do the screens show for `O=C1[C@H]2[C@H]3[C@H](O)[C@H](O)C/C(=N\OC[C@@H](O)COCc4ccco4)[C@@H]3CC[C@H]2C(=O)N1c1ccc(F)cc1F`?
HCT116 PTEN-null: 79; HCT116 bCat-KO: 0.3*

What do the screens show for `N#CC1=C(N)C(C#N)(C#N)[C@H](c2ccoc2)[C@H]2CN(Cc3ccccc3)CC=C12`?
H69AR growth 86K: 4.0*; Lung fibro prol: 69; HCT116 PTEN-null: 85; HUVEC prolif 384: 39; HCT116 bCat-KO: 89

How did COc1ccccc1NC(=O)Cn1nnc(-c2ccccc2NC(=O)c2cccs2)n1 do in these assays?
H69AR growth 86K: 30*; Lung fibro prol: 87; HCT116 PTEN-null: 55; HUVEC prolif 384: 49; HCT116 bCat-KO: 29

How did Cc1nccc2[nH]c(=O)c(C(=O)NC3CCCCC3C)cc12 (stereo not given) do in these assays?
H69AR growth 86K: 37*; Lung fibro prol: 93; HCT116 PTEN-null: 81; HUVEC prolif 384: 75; HCT116 bCat-KO: 71

Results for Cc1ccc(-c2nc(SCC(=O)Nc3cc(S(=O)(=O)N4CCCCC4)ccc3Cl)n[nH]2)cc1 ?
HCT116 PTEN-null: 65; HCT116 bCat-KO: 72

Results for CC(C)NCC(O)Cn1c2c(c3ccccc31)CCc1c-2cnn1-c1ccccc1 (stereo not given) ?
HCT116 PTEN-null: 2.0*; HCT116 bCat-KO: 1.5*

How did O=C(Nc1cnn(Cc2c(Cl)cccc2Cl)c1)C(c1ccccc1)c1ccccc1 do in these assays?
HCT116 PTEN-null: 87; HCT116 bCat-KO: 86
